From ChEMBL document CHEMBL5715959, “Inhibition of histone methyltransferase EZH2 in Schistosoma mansoni in vitro by GSK343 reduces egg laying and decreases the expression of genes implicated in DNA replication and noncoding RNA metabolism” (2018) come the findings set out here.

In assay [1] the test system is Schistosoma mansoni. As to the kind of experiment: Antischistosomal activity against adult Schistosoma mansoni assessed as altered motility at 50 uM incubated for 12 hrs by inverted microscope analysis. It counts as functional, organism-based. The method in brief: (§1)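 Paired adult worms were cultured in RPMI/10% FBS with antibiotics at 37°C, 5% CO2, with GSK343 or 0.1% DMSO. They were viewed by inverted microscope at 3, 6, 12, 24 and 48 h. Motility was scored on a 0–3 scale (3 full movement, 1.5 partial or immobile but alive, 0 dead); death meant no movement over more than 2 min. Pairing was recorded. Three experiments, each with 10 pairs; mean ± SD.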

Assay [2] relates to Schistosoma mansoni. Nature of the assay: Antischistosomal activity against adult Schistosoma mansoni assessed as decreased motility at 20 uM incubated for 48 hrs by inverted microscope analysis relative to control. It counts as functional. Details: scale not given: the % may be the effect or the level left. The method in brief: as §1
The test system of assay [3] is Schistosoma mansoni. Nature of the assay: Antischistosomal activity against adult male Schistosoma mansoni assessed as morphological alterations in anterior and posterior regions at 20 uM incubated for 48 hrs by scanning electron microscopy analysis. Type of assay: functional, organism-based. The procedure, abridged: (§2)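 Adult couples were taken by perfusion into supplemented RPMI, one couple per well, and adapted 2 h at 37°C, 5% CO2. They were exposed to 20 μM GSK343 or 0.1% DMSO for 24 and 48 h. Fixation used modified Karnovsky with osmium post-fix, followed by ethanol dehydration, critical-point drying, gold sputtering and scanning electron microscopy of tegument surfaces.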

Assay [4] deals with Schistosoma mansoni. Nature of the assay: Antischistosomal activity against adult female Schistosoma mansoni assessed as damaged tegument with extensive sloughing at 20 uM incubated for 24 to 48 hrs by scanning electron microscopy analysis. It counts as functional, organism-based. Particulars: time 24-48 hrs. The method in brief:
as §2

Assay [5] concerns Schistosoma mansoni. As to the kind of experiment: Antischistosomal activity against adult female Schistosoma mansoni assessed as rupture of blisters in dorsal region at 20 uM incubated for 24 to 48 hrs by scanning electron microscopy analysis. It counts as functional, organism-based. Particulars: time 24-48 hrs. The procedure, abridged: as §2
Assay [6] concerns Schistosoma mansoni. As to the kind of experiment: Antischistosomal activity against adult female Schistosoma mansoni assessed as presence of fissures in egg shell at 20 uM incubated for 24 to 48 hrs by scanning electron microscopy analysis. It counts as functional, organism-based. Particulars: time 24-48 hrs. The method in brief: (§3)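 Eggs released by couples kept 24 or 48 h with 20 μM GSK343 or 0.1% DMSO in supplemented RPMI were fixed in modified Karnovsky with osmium post-fix. They were dehydrated, critical-point dried, gold-coated and imaged by SEM; total egg area dimension was measured.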

The test system of assay [7] is Schistosoma mansoni. As to the kind of experiment: Antischistosomal activity against adult female Schistosoma mansoni assessed as reduction in area dimension of egg at 20 uM incubated for 24 to 48 hrs by scanning electron microscopy analysis relative to control. Particulars: time 24-48 hrs. It counts as functional. Details: scale not given: the % may be the effect or the level left. The method in brief: as §3

The test system of assay [8] is Schistosoma mansoni. As to the kind of experiment: Antischistosomal activity against juvenile Schistosoma mansoni assessed as damaged dorsal surface ridge at 20 to 50 uM incubated for 48 hrs by scanning electron microscopy analysis. Type of assay: functional, organism-based. Particulars: dose 20-50 µM. The method in brief:
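Juvenile worms recovered by perfusion, five per well in supplemented RPMI (10% FBS, antibiotics, 37°C, 5% CO2), 2 h adaptation, then exposed 48 h to compound or 0.1% DMSO. Fixed in modified Karnovsky reagent (pH 7.4), washed in cacodylate buffer, post-fixed 1 h in 1% osmium tetroxide, ethanol-dehydrated, critical-point dried, gold-sputtered and imaged by scanning electron microscopy.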

Assay [9] has as its system Schistosoma mansoni. Nature of the assay: Cytotoxicity against juvenile Schistosoma mansoni assessed as decrease in viability at 20 to 50 uM incubated for 24 hrs by CellTiter-Glo Luminescent assay relative to control. It counts as functional. To be noted: dose 20-50 µM. The procedure, abridged:
(§4)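 Perfused juvenile worms cultured in supplemented RPMI (10% FBS, 37°C, 5% CO2), exposed 24 or 48 h to compound or 0.1% DMSO. Total parasite ATP read by luminescence, given as % of vehicle; three replicate experiments of 10 juveniles each, mean ± SD.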

The subject of assay [10] is Schistosoma mansoni. As to the kind of experiment: Cytotoxicity against juvenile Schistosoma mansoni assessed as decrease in viability at 50 uM incubated for 48 hrs by CellTiter-Glo Luminescent assay relative to control. It counts as functional. The method in brief:
as §4
(In general: ATP-based viability assays read luminescence as a measure of living cells.)

The test system of assay [11] is Schistosoma mansoni. As to the kind of experiment: Antischistosomal activity against Schistosoma mansoni assessed as developmental changes at 20 uM incubated for 24 hrs by scanning electron microscopy analysis. Type of assay: functional, organism-based. The procedure, abridged:
(§5)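 Newly transformed schistosomula were held 16 h in M169 with 2% FBS, serotonin, hypoxanthine, hydrocortisone, triiodothyronine and antibiotics at 37°C, 5% CO2, at 2,000 per well. They were then exposed to 20 μM GSK343 or 0.1% DMSO for 24 and 48 h. Fixation was modified Karnovsky (pH 7.4) with 1% osmium post-fix, then ethanol dehydration, critical-point drying, gold coating and SEM. Lengths came from three experiments, each with 20 schistosomula.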

Assay [12] deals with Schistosoma mansoni. Nature of the assay: Antischistosomal activity against Schistosoma mansoni assessed as lower growth rate at 20 uM incubated for 24 to 48 hrs by scanning electron microscopy analysis. It counts as functional. Particulars: time 24-48 hrs. The procedure, abridged: as §5
Assay [13] has as its system Schistosoma mansoni. As to the kind of experiment: Antischistosomal activity against adult Schistosoma mansoni assessed as decreased H3K27me3 level at 20 uM incubated for 48 hrs by Western blotting analysis. Type of assay: functional, organism-based. The procedure, abridged: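 Fifty adult worm pairs were treated 48 h with 20 μM GSK343 or vehicle in supplemented RPMI/10% FBS, then lysed in Triton buffer. Nuclear pellets were acid-extracted overnight in 0.25 M HCl at 4°C and histones were TCA-concentrated. 10 μg went on 15% SDS-PAGE and nitrocellulose, probed with anti-H3K27me3, K9ac, K27ac or K4me3, then IRDye secondaries; infrared densitometry was normalized to anti-H3. Three biological replicates; t-test.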

For assay [14], the system named is Schistosoma mansoni. Nature of the assay: Antischistosomal activity against Schistosoma mansoni assessed as decreased H3K27me3 level in schistosomula at 20 uM incubated for 48 hrs by Western blotting analysis. It counts as functional, organism-based. The procedure, abridged: (§6)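 About 10,000 schistosomula were treated 48 h with 20 μM GSK343 or vehicle, then sonicated in Triton X-100 lysis buffer with PMSF and protease inhibitors. Supernatant nuclear extract (BCA-quantified, 10 μg) was run on 15% SDS-PAGE and blotted to nitrocellulose. Blots were probed with mark-specific monoclonal antibodies, then IRDye secondaries; infrared imaging was used and signals were normalized to total H3. t-test.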

The test system of assay [15] is Schistosoma mansoni. As to the kind of experiment: Antischistosomal activity against Schistosoma mansoni assessed as increased H3K9ac level in schistosomula at 20 uM incubated for 48 hrs by Western blotting analysis. It counts as functional, organism-based. The method in brief: as §6
Assay [16] deals with Schistosoma mansoni. As to the kind of experiment: Antischistosomal activity against Schistosoma mansoni assessed as increased H3K27me1 level in schistosomula at 20 uM incubated for 48 hrs by Western blotting analysis. It counts as functional, organism-based. The procedure, abridged:
as §6
In general terms: In western blotting, separated proteins are transferred to a membrane and probed.

For assay [17], the system named is Schistosoma mansoni. Nature of the assay: Antischistosomal activity against female Schistosoma mansoni assessed as down-regulated p48 mRNA level at 20 uM incubated for 48 hrs by RT-qPCR analysis. Type of assay: functional, organism-based. A general note: Real-time PCR tracks product formation cycle by cycle.
Assay [18] deals with Schistosoma mansoni. Nature of the assay: Antischistosomal activity against female Schistosoma mansoni assessed as down-regulated ESP mRNA level at 20 uM incubated for 48 hrs by RT-qPCR analysis. Type of assay: functional, organism-based. The procedure, abridged: (§7)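 Schistosomula (supplemented M169) or adult worms (supplemented RPMI) were treated 48 h with 20 μM GSK343 or 0.1% DMSO at 37°C, 5% CO2. qPCR normalizer genes were chosen from RNA-seq data as those with TPM >1 and a treated/control ratio of 0.9–1.1 that were not differentially expressed. Relative expression was calculated by comparative Ct; significance by t-test.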

Assay [19] concerns Schistosoma mansoni. Nature of the assay: Antischistosomal activity against female Schistosoma mansoni assessed as down-regulated nanos mRNA level at 20 uM incubated for 48 hrs by RT-qPCR analysis. Type of assay: functional, organism-based. The procedure, abridged:
as §7

Assay [20] deals with Schistosoma mansoni. As to the kind of experiment: Antischistosomal activity against female Schistosoma mansoni assessed as down-regulated EEFB1 mRNA level at 20 uM incubated for 48 hrs by RT-qPCR analysis. Type of assay: functional, organism-based. The method in brief:
as §7

Assay [21] relates to Schistosoma mansoni. Nature of the assay: Antischistosomal activity against Schistosoma mansoni assessed as down-regulated Val7 mRNA level in schistosomula at 20 uM incubated for 48 hrs by RT-qPCR analysis. Type of assay: functional, organism-based. The procedure, abridged: as §7

Activity calls are given as the source filed them. The rule behind the calls is not given here.

For `CCCc1cc(C)[nH]c(=O)c1CNC(=O)c1cc(-c2ccnc(N3CCN(C)CC3)c2)cc2c1cnn2C(C)C`, the outcome in the assay on Schistosoma mansoni [1], in the assay with Schistosoma mansoni [4], in the assay with Schistosoma mansoni [5], in the assay with Schistosoma mansoni [6], with Schistosoma mansoni [8] and with Schistosoma mansoni [13] was Active. For the same molecule, the outcome with Schistosoma mansoni [14], in the assay with Schistosoma mansoni [15], in the assay with Schistosoma mansoni [16], with Schistosoma mansoni [17], in the assay with Schistosoma mansoni [18] and in the assay with Schistosoma mansoni [19] was Active. Moreover, the outcome in the assay with Schistosoma mansoni [20] and with Schistosoma mansoni [21] was Active. Also, the Activity is approximately 40% with Schistosoma mansoni [2], 30% with Schistosoma mansoni [7], 20% in the assay with Schistosoma mansoni [9] and 70% in the assay with Schistosoma mansoni [10]. Further, the result in the assay on Schistosoma mansoni [3] and in the assay with Schistosoma mansoni [11] was inactive. Also, the “fold change (FC)” value in the assay with Schistosoma mansoni [12] was found to be 4.
